Source: ChEMBL document CHEMBL4422671, “New Quinolylnitrones for Stroke Therapy: Antioxidant and Neuroprotective ( Z)- N- tert-Butyl-1-(2-chloro-6-methoxyquinolin-3-yl)methanimine Oxide as a New Lead-Compound for Ischemic Stroke Treatment” (J Med Chem, 2019)
Each block holds one molecule with its values, some of them ahead of it. Calls of active or inactive are those of the source. The rule behind the calls is not given here.

Experiments:
[1] = Antioxidant activity assessed as superoxide anion scavenging activity at 0.1 mM pH 7.4 after 10 mins by NBT assay; assay type: functional
Outline: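 Superoxide generated by xanthine/xanthine oxidase (0.07 U/mL) in 0.1 M phosphate buffer pH 7.4 containing NBT and compound at 0.1 mM final. After 10 min at rt, absorbance read at 560 nm. Caffeic acid as standard.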

[2] = Antioxidant activity assessed as DPPH free radical scavenging activity at 0.1 mM measured after 20 to 60 mins; assay type: functional
Outline: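 DPPH 0.1 mM in absolute ethanol with compound at 0.1 mM final (from DMSO). Absorbance at 517 nm recorded after 20 and 60 min at rt. NDGA as standard.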

[3] = Antioxidant activity assessed as hydroxyl radical scavenging activity at 0.1 mM measured after 30 mins; assay type: functional
Outline: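 Hydroxyl radicals from Fe3+/ascorbic acid: EDTA 0.1 mM, Fe3+ 167 μM, DMSO 33 mM, compound 0.1 mM and ascorbic acid 10 mM in 50 mM phosphate buffer pH 7.4. Incubated 37 °C for 30 min, stopped with 17% w/v TCA. Read-out is inhibition of formaldehyde formation, given as % scavenging. Trolox as reference.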

[4] = Antioxidant activity assessed as ABTS radical cation scavenging activity by measuring trolox equivalents at 10 uL after 1 min; assay type: functional
Outline: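 ABTS radical cation made from 2 mM aqueous ABTS plus 0.17 mM potassium persulfate in 20 mM phosphate buffer pH 7.4, kept 12–16 h dark at rt. Diluted with ethanol to A734 0.70, then mixed with 10 μL compound from 10 mM stock. Absorbance read at rt 1 min after mixing. Trolox as standard.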

Primary neuron [5] = experiment: Neuroprotective activity against oxygen-glucose deprivation-induced cell death in Sprague-Dawley rat primary neuronal cells assessed as cell viability at 1 to 250 uM treated at onset of recovery period and measured at 24 hrs of recovery by MTT assay relative to control; assay type: functional, cell-based
Outline: (§1)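 Rat cortical neurons from E16–17 Sprague-Dawley embryos, used at 6–7 days in serum-free medium. OGD: glucose-free medium bubbled with 95% N2/5% CO2, <0.1% O2, 6.5% CO2, 37 °C, 4 h. Compound added at start of 24 h normoxic recovery. Viability by MTT (0.2 mg/mL, 1.5 h), lysis with HCl/SDS, read at 595/690 nm, relative to 100% control. Four to eight culture batches, each in quadruplicate.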

[6] = Antiinflammatory activity assessed as NO release at 100 uM after 60 mins in presence of L-cysteine by Griess reagent-based relative to control; assay type: functional
Outline: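 NO-release test: compound at 100 μM final (from DMSO) in 50 mM phosphate buffer pH 7.4 containing 1 mM L-cysteine, 60 min at 37 °C. Reaction mixture then treated with Griess reagent, left 10 min at rt, absorbance read at 540 nm. Sodium nitroprusside as standard. Mean of three to four determinations.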

[7] = biological target: Lipoxygenase (Glycine max) (UniProt Q39829); experiment: Inhibition of soybean lipoxygenase at 1 to 100 uM using sodium linoleate as substrate by UV-based analysis relative to control
Outline: (§2)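 Soybean lipoxygenase (enzyme 1/9 ×10⁻⁴ w/v in saline) incubated at rt with 0.1 mM sodium linoleate and compound in DMSO, at several concentrations from 1 to 100 µM diluted from 10 mM stock. Conversion to 13-hydroperoxylinoleic acid recorded at 234 nm; IC50 derived. NDGA as reference inhibitor.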

[8] = Antioxidant activity assessed as inhibition of linoleic acid peroxidation activity at 10 uL; assay type: functional; parameters: scale not given: the % may be the effect or the level left
Outline: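 AAPH-initiated peroxidation of sodium linoleate dispersion (16 mM, 10 μL) in 0.05 M phosphate buffer pH 7.4 at 37 °C under air. Initiator was 50 μL of 40 mM AAPH, with 10 μL compound added. Conjugated diene hydroperoxide followed at 234 nm. Trolox as reference.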

Primary neuron [9] = experiment: Neuroprotective activity against oxygen-glucose deprivation-induced cell death in Sprague-Dawley rat primary neuronal cells assessed as cell viability at 1 to 100 uM treated at onset of recovery period and measured at 24 hrs of recovery by MTT assay relative to control; assay type: functional, cell-based; outline: as §1
[10] = Neuroprotective activity against oxygen-glucose deprivation-induced cell death in Sprague-Dawley rat primary neuronal cells assessed as cell viability at 10 uM treated at onset of recovery period and measured at 24 hrs of recovery by MTT assay relative to control; assay type: functional; conditions: Primary neuron, read-out: Activity; outline: as §1
[11] = Neuroprotective activity against oxygen-glucose deprivation-induced cell death in Sprague-Dawley rat primary neuronal cells assessed as cell viability at 50 uM treated at onset of recovery period and measured at 24 hrs of recovery by MTT assay relative to control; assay type: functional; conditions: Primary neuron, read-out: Activity; outline: as §1
Lipoxygenase = Lipoxygenase (Glycine max, UniProt Q39829); experiment: Inhibition of soybean lipoxygenase using sodium linoleate as substrate by UV-based analysis; outline: as §2
Primary neuron [12] = experiment: Neuroprotective activity against oxygen-glucose deprivation-induced cell death in Sprague-Dawley rat primary neuronal cells assessed as cell viability at 0.5 to 250 uM treated at onset of recovery period and measured at 24 hrs of recovery by MTT assay relative to control; assay type: functional, cell-based; outline: as §1
Primary neuron [13] = experiment: Neuroprotective activity against oxygen-glucose deprivation-induced cell death in Sprague-Dawley rat primary neuronal cells assessed as cell viability at 1 to 10 uM treated at onset of recovery period and measured at 24 hrs of recovery by MTT assay relative to control; assay type: functional, cell-based; outline: as §1

Compound: O=C(O)/C=C/c1ccc(O)c(O)c1
Activity [1]: 15%

Compound: CC(Cc1ccc(O)c(O)c1)C(C)Cc1ccc(O)c(O)c1 (stereo not given) [NORDIHYDROGUAIARETIC ACID]
Activity [2]: 93%

inhibition [7]: 26%
Compound: COc1ccc2nc(Cl)c(/C=[N+](/C)[O-])cc2c1
Activity [1]: 29%
Activity [3]: 100%
Activity [4]: inactive
Activity (Primary neuron [5]): inactive
Activity [6]: 11%
Activity [8]: 100%
Activity [2]: inactive

Compound: COc1ccc2nc(Cl)c(C=O)cc2c1
Activity (Primary neuron [9]): inactive

Compound: Cc1ccc2nc(Cl)c(/C=[N+](\[O-])Cc3ccccc3)cc2c1
viability at 10 µM [10]: 55.4%
viability at 50 µM [11]: 56.8%

IC50 (Lipoxygenase): 32.5 µM
Compound: CC(C)(C)/[N+]([O-])=C/c1cc2ccccc2nc1Cl
Activity [1]: 16%
Activity [3]: 97%
Activity (Primary neuron [9]): inactive
Activity [4]: inactive
Activity [6]: 7.5%
Activity [8]: inactive
Activity [2]: 7%

Compound: Cc1ccc2nc(Cl)c(/C=N/O)cc2c1
Activity (Primary neuron [12]): inactive

Compound: CC(C)(C)/[N+]([O-])=C/c1cc2ccccc2n2nnnc12
Activity (Primary neuron [9]): inactive

Compound: Cc1ccc2nc(O)c(/C=[N+](\[O-])C(C)(C)C)cc2c1
Activity (Primary neuron [5]): Active

Compound: Cc1ccc2nc(Cl)c(/C=[N+](\[O-])c3ccccc3)cc2c1
Activity (Primary neuron [5]): inactive

Compound: CNc1nc2ccc(C)cc2cc1/C=[N+](\[O-])Cc1ccccc1
Activity (Primary neuron [13]): inactive

Compound: Cc1ccc2nc(Cl)c(/C=N/Cc3ccccc3)cc2c1
Activity (Primary neuron [12]): inactive

Compound: Cc1ccc2ncc(/C=[N+](\[O-])Cc3ccccc3)cc2c1
Activity (Primary neuron [5]): Active

Compound: [O-]/[N+](=C\c1cc2cc(O)ccc2nc1Cl)Cc1ccccc1
Activity (Primary neuron [5]): inactive

Compound: Cc1ccc2nc(Cl)c(/C=N/N)cc2c1
Activity (Primary neuron [5]): inactive
